Measurements published in ChEMBL document CHEMBL6071131, “New substituted benzoxazine derivatives as potent inducers of membrane permeability and cell death” (Bioorg Med Chem, 2024).
Calls of active or inactive are those of the source. The calls are words filed in the database; no cut-off is given here.

Columns and labels:
HCT-116 [1] = assay: Antiproliferative activity against human HCT-116 cells incubated for 72 hrs by SRB assay; type: functional, cell-based; settings: HCT-116, 72 h
In short: (§1)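 Sulforhodamine B colorimetric read-out after 72 h drug exposure. Cells kept in DMEM with 10 % FBS and 1 % penicillin/streptomycin at 37 °C under 5 % CO₂, mycoplasma-checked, passaged under 6 months. Compounds given from DMSO stocks diluted in medium, final DMSO ≤ 0.1 % v/v, with DMSO-only parallel cultures as controls. IC50 reported as mean ± SD of three independent determinations, each run in duplicate.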

MCF7 [2] = assay: Antiproliferative activity against human MCF7 cells incubated for 72 hrs by SRB assay; type: functional, cell-based; settings: MCF7, 72 h; in short: as §1
[3] = biological target: Epidermal growth factor receptor (Homo sapiens) (UniProt P00533); assay: Inhibition of human EGFR assessed as residual activity at 50 uM relative to control
Epidermal growth factor receptor (Homo sapiens), sequence (P00533 whole entry): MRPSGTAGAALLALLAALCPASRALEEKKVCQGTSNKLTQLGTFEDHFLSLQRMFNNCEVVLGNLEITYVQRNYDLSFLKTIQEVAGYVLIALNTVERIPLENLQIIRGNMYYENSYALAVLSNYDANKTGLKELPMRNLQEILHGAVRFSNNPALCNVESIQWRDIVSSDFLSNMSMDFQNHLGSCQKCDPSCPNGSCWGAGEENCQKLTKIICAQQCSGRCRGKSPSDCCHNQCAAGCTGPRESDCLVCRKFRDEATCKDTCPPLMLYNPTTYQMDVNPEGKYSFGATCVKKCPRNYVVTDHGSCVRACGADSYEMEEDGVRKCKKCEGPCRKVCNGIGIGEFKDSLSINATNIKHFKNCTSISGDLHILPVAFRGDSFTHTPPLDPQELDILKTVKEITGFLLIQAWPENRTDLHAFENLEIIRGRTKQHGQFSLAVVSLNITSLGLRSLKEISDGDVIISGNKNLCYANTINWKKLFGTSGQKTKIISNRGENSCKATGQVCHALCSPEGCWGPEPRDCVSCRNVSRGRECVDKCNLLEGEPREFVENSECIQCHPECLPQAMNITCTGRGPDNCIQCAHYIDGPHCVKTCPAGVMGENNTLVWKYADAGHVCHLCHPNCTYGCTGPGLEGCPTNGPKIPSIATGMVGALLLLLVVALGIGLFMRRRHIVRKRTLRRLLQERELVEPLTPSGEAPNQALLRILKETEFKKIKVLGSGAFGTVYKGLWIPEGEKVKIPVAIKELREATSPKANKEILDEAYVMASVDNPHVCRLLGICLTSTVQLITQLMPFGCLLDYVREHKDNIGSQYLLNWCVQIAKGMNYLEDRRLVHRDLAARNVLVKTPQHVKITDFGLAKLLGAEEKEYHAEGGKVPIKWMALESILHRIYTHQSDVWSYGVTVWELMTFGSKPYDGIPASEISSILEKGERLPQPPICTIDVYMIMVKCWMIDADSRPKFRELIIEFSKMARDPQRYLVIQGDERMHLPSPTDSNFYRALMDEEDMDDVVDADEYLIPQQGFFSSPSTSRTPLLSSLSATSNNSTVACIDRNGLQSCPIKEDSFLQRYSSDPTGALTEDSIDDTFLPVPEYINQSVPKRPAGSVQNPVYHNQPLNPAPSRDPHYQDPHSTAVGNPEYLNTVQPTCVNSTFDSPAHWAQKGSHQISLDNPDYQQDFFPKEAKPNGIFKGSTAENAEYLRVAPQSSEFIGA
In short: (§2)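 Residual kinase activity determined with each compound at 5×10⁻⁶ and 5×10⁻⁵ M, in singlicate per kinase assay, expressed relative to uninhibited control.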

[4] = biological target: Receptor tyrosine-protein kinase erbB-2 (Homo sapiens) (UniProt P04626); assay: Inhibition of human HER2 assessed as residual activity at 5 uM relative to control; in short: as §2
Receptor tyrosine-protein kinase erbB-2 (Homo sapiens), sequence (P04626 whole entry): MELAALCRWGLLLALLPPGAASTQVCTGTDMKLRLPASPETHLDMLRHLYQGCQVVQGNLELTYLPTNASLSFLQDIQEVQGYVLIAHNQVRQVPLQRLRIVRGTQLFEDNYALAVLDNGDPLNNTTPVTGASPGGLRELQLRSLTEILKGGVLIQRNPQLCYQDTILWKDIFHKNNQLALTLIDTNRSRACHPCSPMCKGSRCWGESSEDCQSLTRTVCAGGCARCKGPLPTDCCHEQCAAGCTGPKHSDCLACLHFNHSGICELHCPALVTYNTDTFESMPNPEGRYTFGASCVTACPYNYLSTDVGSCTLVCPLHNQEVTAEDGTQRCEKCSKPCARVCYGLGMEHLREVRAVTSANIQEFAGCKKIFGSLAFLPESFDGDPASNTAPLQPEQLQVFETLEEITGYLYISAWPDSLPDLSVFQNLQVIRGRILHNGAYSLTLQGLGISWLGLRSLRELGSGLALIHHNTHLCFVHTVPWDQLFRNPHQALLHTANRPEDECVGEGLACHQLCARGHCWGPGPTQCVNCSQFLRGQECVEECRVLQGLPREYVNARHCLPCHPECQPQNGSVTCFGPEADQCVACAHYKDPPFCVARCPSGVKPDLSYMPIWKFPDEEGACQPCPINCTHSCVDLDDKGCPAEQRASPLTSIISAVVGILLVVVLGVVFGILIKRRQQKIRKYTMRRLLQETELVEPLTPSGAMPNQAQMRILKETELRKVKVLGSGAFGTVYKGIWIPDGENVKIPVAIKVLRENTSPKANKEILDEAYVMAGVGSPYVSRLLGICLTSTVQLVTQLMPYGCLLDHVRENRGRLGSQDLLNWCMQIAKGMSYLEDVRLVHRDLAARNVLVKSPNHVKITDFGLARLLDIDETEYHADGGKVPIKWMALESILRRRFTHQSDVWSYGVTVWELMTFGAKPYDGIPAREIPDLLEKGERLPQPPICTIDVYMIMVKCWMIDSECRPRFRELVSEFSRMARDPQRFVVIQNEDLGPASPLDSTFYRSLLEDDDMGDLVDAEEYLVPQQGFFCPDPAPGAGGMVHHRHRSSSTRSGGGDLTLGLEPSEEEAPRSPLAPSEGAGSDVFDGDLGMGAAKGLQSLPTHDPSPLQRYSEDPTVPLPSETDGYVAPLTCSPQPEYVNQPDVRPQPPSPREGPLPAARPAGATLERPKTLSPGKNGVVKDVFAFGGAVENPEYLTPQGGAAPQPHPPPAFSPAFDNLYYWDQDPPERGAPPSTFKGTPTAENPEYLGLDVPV

[5] = biological target: Mitogen-activated protein kinase 1 (Homo sapiens) (UniProt P28482); assay: Inhibition of human ERK2 assessed as residual activity at 5 uM relative to control; in short: as §2
Mitogen-activated protein kinase 1 (Homo sapiens), sequence (P28482 whole entry): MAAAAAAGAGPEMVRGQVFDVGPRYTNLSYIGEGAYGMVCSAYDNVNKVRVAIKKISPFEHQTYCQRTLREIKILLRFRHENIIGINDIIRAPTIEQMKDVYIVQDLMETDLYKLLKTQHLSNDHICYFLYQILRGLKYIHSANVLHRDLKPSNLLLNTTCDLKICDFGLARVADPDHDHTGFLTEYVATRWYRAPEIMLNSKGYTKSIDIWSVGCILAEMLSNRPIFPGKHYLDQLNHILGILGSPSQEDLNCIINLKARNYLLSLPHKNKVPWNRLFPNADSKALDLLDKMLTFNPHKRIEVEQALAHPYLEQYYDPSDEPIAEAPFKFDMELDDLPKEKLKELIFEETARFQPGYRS

Homo sapiens [6] = species on record: Homo sapiens; assay: Inhibition of human AKT assessed as residual activity at 5 uM relative to control; in short: as §2
[7] = biological target: T1, LKB1-STRAD-MO25 complex (Homo sapiens) (UniProt Q15831+Q7RTN6+Q9Y376); assay: Inhibition of human LKB1/MO25/STRADalpha assessed as residual activity at 5 uM relative to control; type: protein-complex assay; in short: as §2
[8] = biological target: Mitogen-activated protein kinase 8 (Homo sapiens) (UniProt P45983); assay: Inhibition of human JNK1 assessed as residual activity at 50 uM relative to control; in short: as §2
Mitogen-activated protein kinase 8 (Homo sapiens), sequence (P45983 whole entry): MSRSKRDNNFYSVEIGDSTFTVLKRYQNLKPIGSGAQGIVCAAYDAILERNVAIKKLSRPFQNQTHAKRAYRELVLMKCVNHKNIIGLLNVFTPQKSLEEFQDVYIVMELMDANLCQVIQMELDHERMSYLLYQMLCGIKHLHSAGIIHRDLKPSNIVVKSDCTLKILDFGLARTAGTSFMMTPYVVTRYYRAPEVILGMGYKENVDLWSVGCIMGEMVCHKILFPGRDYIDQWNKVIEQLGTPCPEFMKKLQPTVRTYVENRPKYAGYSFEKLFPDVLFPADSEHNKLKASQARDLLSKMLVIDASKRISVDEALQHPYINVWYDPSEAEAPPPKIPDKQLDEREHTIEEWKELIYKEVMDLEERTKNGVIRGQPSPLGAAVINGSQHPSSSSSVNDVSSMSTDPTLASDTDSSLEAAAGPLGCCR

Homo sapiens [9] = species on record: Homo sapiens; assay: Inhibition of human AKT assessed as residual activity at 50 uM relative to control; in short: as §2
[10] = biological target: T1, LKB1-STRAD-MO25 complex (Homo sapiens); assay: Inhibition of human LKB1/MO25/STRADalpha assessed as residual activity at 50 uM relative to control; type: protein-complex assay; in short: as §2
[11] = biological target: Receptor tyrosine-protein kinase erbB-2 (Homo sapiens) (UniProt P04626); assay: Inhibition of human HER2 assessed as residual activity at 50 uM relative to control; in short: as §2
[12] = biological target: 5'-AMP-activated protein kinase catalytic subunit alpha-1 (Homo sapiens) (UniProt Q13131); assay: Inhibition of human AMPK alpha-1 assessed as residual activity at 5 uM relative to control; in short: as §2
5'-AMP-activated protein kinase catalytic subunit alpha-1 (Homo sapiens), sequence (Q13131 whole entry, looked up): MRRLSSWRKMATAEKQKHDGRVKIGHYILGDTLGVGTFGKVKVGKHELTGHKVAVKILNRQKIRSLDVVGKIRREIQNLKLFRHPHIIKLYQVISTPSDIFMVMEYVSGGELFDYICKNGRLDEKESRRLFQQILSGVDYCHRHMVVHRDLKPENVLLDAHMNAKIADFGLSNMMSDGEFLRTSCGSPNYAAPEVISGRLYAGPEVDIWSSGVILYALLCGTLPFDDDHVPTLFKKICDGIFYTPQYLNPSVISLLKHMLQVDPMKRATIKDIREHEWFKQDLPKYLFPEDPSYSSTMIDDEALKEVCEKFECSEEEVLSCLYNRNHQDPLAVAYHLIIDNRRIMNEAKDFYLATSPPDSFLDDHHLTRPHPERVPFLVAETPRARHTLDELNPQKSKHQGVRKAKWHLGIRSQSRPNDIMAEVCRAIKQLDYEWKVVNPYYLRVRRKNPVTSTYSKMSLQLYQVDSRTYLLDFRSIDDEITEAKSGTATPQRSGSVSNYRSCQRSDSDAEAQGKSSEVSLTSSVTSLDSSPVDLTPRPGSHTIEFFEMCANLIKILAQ

[13] = biological target: Mitogen-activated protein kinase 1 (Homo sapiens) (UniProt P28482); assay: Inhibition of human ERK2 assessed as residual activity at 50 uM relative to control; in short: as §2
[14] = biological target: Mitogen-activated protein kinase 14 (Homo sapiens) (UniProt Q16539); assay: Inhibition of human P38-alpha assessed as residual activity at 5 uM relative to control; in short: as §2
Mitogen-activated protein kinase 14 (Homo sapiens), sequence (Q16539 whole entry): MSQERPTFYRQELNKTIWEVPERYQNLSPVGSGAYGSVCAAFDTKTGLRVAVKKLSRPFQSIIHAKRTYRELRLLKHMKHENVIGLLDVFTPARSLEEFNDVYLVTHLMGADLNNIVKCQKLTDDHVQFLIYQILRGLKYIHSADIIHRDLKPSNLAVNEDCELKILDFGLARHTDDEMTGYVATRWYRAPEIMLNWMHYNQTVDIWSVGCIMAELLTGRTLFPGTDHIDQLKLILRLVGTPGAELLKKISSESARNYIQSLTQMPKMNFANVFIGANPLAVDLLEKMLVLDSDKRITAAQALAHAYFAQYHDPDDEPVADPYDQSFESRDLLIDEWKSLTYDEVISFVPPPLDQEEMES

[15] = biological target: 5'-AMP-activated protein kinase catalytic subunit alpha-1 (Homo sapiens) (UniProt Q13131); assay: Inhibition of human AMPK alpha-1 assessed as residual activity at 50 uM relative to control; in short: as §2
[16] = biological target: Mitogen-activated protein kinase 8 (Homo sapiens) (UniProt P45983); assay: Inhibition of human JNK1 assessed as residual activity at 5 uM relative to control; in short: as §2
[17] = biological target: Epidermal growth factor receptor (Homo sapiens) (UniProt P00533); assay: Inhibition of human EGFR assessed as residual activity at 5 uM relative to control; in short: as §2
[18] = biological target: Mitogen-activated protein kinase 14 (Homo sapiens) (UniProt Q16539); assay: Inhibition of human P38-alpha assessed as residual activity at 50 uM relative to control; in short: as §2
MCF7 [19] = assay: Antiproliferative activity against human MCF7 cells incubated for 5 days by PrestoBlue assay; type: functional, cell-based; settings: MCF7, 120 h
HCT-116 [20] = assay: Antiproliferative activity against human HCT-116 cells incubated for 5 days by PrestoBlue assay; type: functional, cell-based; settings: HCT-116, 120 h
HCT-116 [21] = assay: Induction of apoptosis in human HCT-116 cells assessed as necrotic cells at 50 uM incubated for 12 hrs by Annexin V-FITC/PI staining based flow cytometry (reference value: 3.5 +/- 0.66 %); type: functional
HCT-116 [22] = assay: Induction of morphological changes in human HCT-116 cells assessed as formation of membrane blebbing incubated for 24 hrs by SEM analysis; type: functional, cell-based
MCF7 [23] = assay: Cytotoxicity against human MCF7 cells at 50 uM incubated for 12 hrs by PI staining based flow cytometry relative to control; type: functional
HCT-116 [24] = assay: Induction of morphological changes in human HCT-116 cells assessed as flattening of cellular structure incubated for 24 hrs by SEM analysis; type: functional, cell-based
HCT-116 [25] = assay: Induction of apoptosis in human HCT-116 cells assessed as late apoptotic cells at 50 uM incubated for 12 hrs by Annexin V-FITC/PI staining based flow cytometry (reference value: 2.8 +/- 0.38 %); type: functional
MCF7 [26] = assay: Induction of morphological changes in human MCF7 cells assessed as formation of round vesicular bodies incubated for 24 hrs by SEM analysis; type: functional, cell-based
HCT-116 [27] = assay: Induction of morphological changes in human HCT-116 cells assessed as formation of vesicular bodies incubated for 24 hrs by SEM analysis; type: functional, cell-based
HCT-116 [28] = assay: Induction of morphological changes in human HCT-116 cells assessed as multiple cellular remnants formation incubated for 24 hrs by SEM analysis; type: functional, cell-based
HCT-116 [29] = assay: Induction of cell cycle arrest in human HCT-116 cells assessed as accumulation of cells at S phase at 50 uM incubated for 12 hrs by PI staining based flow cytometry (reference value: 18.7 +/- 0.5 %); type: functional
MCF7 [30] = assay: Induction of morphological changes in human MCF7 cells assessed as formation of membrane blebbing incubated for 24 hrs by SEM analysis; type: functional, cell-based
MCF7 [31] = assay: Induction of apoptosis in human MCF7 cells assessed as early apoptotic cells at 50 uM incubated for 12 hrs by Annexin V-FITC/PI staining based flow cytometry (reference value: 0.33 +/- 0.12 %); type: functional
MCF7 [32] = assay: Induction of apoptosis in human MCF7 cells assessed as late apoptotic cells at 50 uM incubated for 12 hrs by Annexin V-FITC/PI staining based flow cytometry (reference value: 0.26 +/- 0.09 %); type: functional
MCF7 [33] = assay: Induction of morphological changes in human MCF7 cells assessed as formation of large pores in cell membrane incubated for 12 hrs by SEM analysis
HCT-116 [34] = assay: Induction of cell cycle arrest in human HCT-116 cells assessed as accumulation of cells at G2/M phase at 50 uM incubated for 12 hrs by PI staining based flow cytometry (reference value: 8.3 +/- 0.74 %); type: functional
HCT-116 [35] = assay: Induction of morphological changes in human HCT-116 cells assessed as pore formation in cell membrane incubated for 24 hrs by SEM analysis; type: functional, cell-based
MCF7 [36] = assay: Induction of apoptosis in human MCF7 cells assessed as necrotic cells at 50 uM incubated for 12 hrs by Annexin V-FITC/PI staining based flow cytometry (reference value: 0.56 +/- 0.04 %); type: functional

IC50 (HCT-116 [1])	IC50 (MCF7 [2])	Activity [3]	Activity [4]	Activity [5]	Activity (Homo sapiens [6])	Activity [7]	Activity [8]	Activity (Homo sapiens [9])	Activity [10]	Activity [11]	Activity [12]	Activity [13]	Activity [14]	Activity [15]	Activity [16]	Activity [17]	Activity [18]	SMILES	also measured
15.7 µM	14.5 µM																	Cc1ccc(S(=O)(=O)N2CC(CCn3cnc4c(Cl)ncnc43)Oc3ccc(Br)cc32)cc1 (configuration not stated)	
13.6 µM	23 µM																	Cc1ccc(S(=O)(=O)N2CC(CCn3cnc4c(C(F)(F)F)ncnc43)Oc3cc(Cl)ccc32)cc1 (configuration not stated)	
14.8 µM	11.2 µM																	Cc1ccc(S(=O)(=O)N2CC(CCn3cnc4c(Cl)ncnc43)Oc3cc(Cl)ccc32)cc1 (configuration not stated)	
23.6 µM	20.6 µM																	Cc1ccc(S(=O)(=O)N2CC(CCn3cnc4c(C(F)(F)F)ncnc43)Oc3ccc(Br)cc32)cc1 (configuration not stated)	
23.8 µM	12.9 µM																	Cc1ccc(S(=O)(=O)N2CC(CCn3cnc4c(Cl)ncnc43)Oc3ccc(C)cc32)cc1 (configuration not stated)	
7.85 µM	5.52 µM	59%	78%	86%	95%	98%	44%	87%	95%	63%	86%	66%	97%	70%	88%	94%	59%	Cc1ccc(S(=O)(=O)N2CC(CCn3cnc4c(Cl)nc(Cl)nc43)Oc3ccc(Br)cc32)cc1 (configuration not stated)	

Continued, compound first:

SMILES	IC50 (HCT-116 [1])	IC50 (MCF7 [2])	Activity [3]	Activity [4]	Activity [5]	Activity (Homo sapiens [6])	Activity [7]	Activity [8]	Activity (Homo sapiens [9])	Activity [10]	Activity [11]	Activity [12]	Activity [13]	Activity [14]	Activity [15]	Activity [16]	Activity [17]	Activity [18]	also measured
Cc1ccc(S(=O)(=O)N2CC(CCn3cnc4c(C(F)(F)F)ncnc43)Oc3ccc(C)cc32)cc1 (configuration not stated)	4.63 µM	31.1 µM																	
Cc1ccc(S(=O)(=O)N2CC(CCn3cnc4c(Br)ncnc43)Oc3cc(Cl)ccc32)cc1 (configuration not stated)	12.8 µM	6.77 µM	64%	84%	90%	94%	94%	47%	99%	129%	65%	90%	68%	91%	73%	89%	108%	112%	
Cc1ccc(S(=O)(=O)N2CC(CCn3cnc4c(Cl)nc(Cl)nc43)Oc3ccccc32)cc1 (configuration not stated)																			IC50 (MCF7 [19]): 13 µM; IC50 (HCT-116 [20]): 7.06 µM
Cc1ccc(S(=O)(=O)N2CC(CCn3cnc4c(Cl)nc(Cl)nc43)Oc3cc(Cl)ccc32)cc1 (configuration not stated)	7.63 µM	3.26 µM	57%	76%	93%	103%	84%	67%	139%	100%	67%	87%	94%	72%	89%	78%	74%	77%	Activity (HCT-116 [21]): 28.4%; Activity (HCT-116 [22]): Active; Activity (MCF7 [23]): 100%; Activity (HCT-116 [24]): Active; Activity (HCT-116 [25]): 49.5%; Activity (MCF7 [26]): Active; Activity (HCT-116 [27]): Active; Activity (HCT-116 [28]): Active; Activity (HCT-116 [29]): 49.2%; Activity (MCF7 [30]): Active; Activity (MCF7 [31]): 7.9%; Activity (MCF7 [32]): 87.3%; Activity (MCF7 [33]): Active; Activity (HCT-116 [34]): 6.67%; Activity (HCT-116 [35]): Active; Activity (MCF7 [36]): 0.83%
Cc1ccc(S(=O)(=O)N2CC(CCn3cnc4c(Br)ncnc43)Oc3ccc(Br)cc32)cc1 (configuration not stated)	16.4 µM	7.31 µM																	
Cc1ccc(S(=O)(=O)N2CC(CCn3cnc4c(Br)ncnc43)Oc3ccc(C)cc32)cc1 (configuration not stated)	9.4 µM	4.01 µM	67%	99%	81%	89%	95%	52%	106%	131%	55%	90%	74%	93%	86%	84%	97%	70%	
Cc1ccc(S(=O)(=O)N2CC(CCn3cnc4c(Cl)nc(Cl)nc43)Oc3ccc(C)cc32)cc1 (configuration not stated)	4.44 µM	2.27 µM	62%	90%	88%	88%	88%	56%	104%	89%	50%	93%	73%	112%	75%	96%	96%	82%	Activity (HCT-116 [21]): 36.3%; Activity (HCT-116 [22]): Active; Activity (MCF7 [23]): 100%; Activity (HCT-116 [24]): Active; Activity (HCT-116 [25]): 26.5%; Activity (MCF7 [26]): Active; Activity (HCT-116 [27]): Active; Activity (HCT-116 [28]): Active; Activity (HCT-116 [29]): 51.25%; Activity (MCF7 [30]): Active; Activity (MCF7 [31]): 9.3%; Activity (MCF7 [32]): 77.8%; Activity (MCF7 [33]): Active; Activity (HCT-116 [34]): 5.3%; Activity (MCF7 [36]): 2.1%
